# Source: PubChem BioAssay
# KCNQ1 pot: human KCNQ1 channel potentiation or activation | AID 2648 | 310,000 compounds, 0.35% hits | B-score at 10 µM | CHO-K1 KCNQ1, thallium flux FluxOR fluorescence; stronger effect = higher value | P51787;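 active means fluorescence ratio B-score, a plate-corrected score, at least three library SD, with initial intensity B-score within 5 SD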
# Target sequence (P51787 whole entry, looked up): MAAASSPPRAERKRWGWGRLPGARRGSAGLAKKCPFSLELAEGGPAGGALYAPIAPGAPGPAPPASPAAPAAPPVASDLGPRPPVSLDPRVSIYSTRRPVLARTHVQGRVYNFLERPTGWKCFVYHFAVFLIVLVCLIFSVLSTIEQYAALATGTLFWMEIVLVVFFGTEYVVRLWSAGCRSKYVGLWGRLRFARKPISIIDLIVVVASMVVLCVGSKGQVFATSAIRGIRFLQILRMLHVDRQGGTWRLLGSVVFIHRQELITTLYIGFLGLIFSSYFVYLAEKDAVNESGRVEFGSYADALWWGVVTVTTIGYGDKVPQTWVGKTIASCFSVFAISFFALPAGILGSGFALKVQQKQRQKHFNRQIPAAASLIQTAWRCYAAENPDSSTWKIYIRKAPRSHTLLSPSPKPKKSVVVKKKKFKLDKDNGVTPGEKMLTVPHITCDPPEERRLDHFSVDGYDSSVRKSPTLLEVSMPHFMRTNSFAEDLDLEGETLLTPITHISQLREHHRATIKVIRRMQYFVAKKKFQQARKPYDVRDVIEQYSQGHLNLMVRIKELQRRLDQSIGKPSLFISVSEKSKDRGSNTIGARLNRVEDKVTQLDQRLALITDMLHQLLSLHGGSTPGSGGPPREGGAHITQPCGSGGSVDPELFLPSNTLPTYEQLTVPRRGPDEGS
#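 Schedule – 37 °C overnight plating, 90-min dark dye load, 20-min compound pretreatment · System – stable KCNQ1 CHO-K1 line · Probe or stimulus – thallium- and potassium-containing depolarizing buffer · Measured by – kinetic FluxOR fluorescence, 10 s baseline plus 110 s post-stimulus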
# Kir21 inh: inhibitors of mouse Kir2.1 inward-rectifier potassium channel; P35561; B-score at 10 µM; AID 1672; HEK293-Kir2.1, FluxOR thallium flux fluorescence; stronger effect = lower value; 310,000 compounds, 0.85% hits;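 active means fluorescence ratio B-score at or below minus 3 SD of library scores, with starting-brightness B-score within 2 SD, cut at about -4.2 in these data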;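 further: channel flux triggered by added potassium and thallium sulfate stimulus; B-score of peak minus minimum fluorescence over baseline after thallium stimulus; more negative B-score means stronger Kir2.1 block with less thallium influx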
# hERG rescue: hERG (human) protection from proarrhythmic block. Q12809. CHO-hERG, FluxOR thallium flux, dofetilide IC70 present. activation (rescue from dofetilide block), less the hit threshold, % at 10 µM. 310,000 compounds, 0.51% hits;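 active means activation above the mean of controls blocked by dofetilide plus 5 SD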;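 further: thallium influx through hERG after potassium depolarization seen as dye fluorescence rise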
# KCNK9 block: inhibitors of human KCNK9 two-pore domain potassium channel; 310,000 compounds, 1.2% hits; Q9NPC2; B-score at 10 µM; HEK293 KCNK9, FluxOR thallium flux fluorescence; stronger effect = lower value; AID 488922;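 active means ratio B-score over 3 SD below the library mean, with starting fluorescence within 5 SD of its mean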;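 further: negative B-score means less thallium flux so channel inhibition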
# KCNK3 inh: human KCNK3 channel inhibition, primary screen; O14649; CHO-KCNK3 thallium flux, FluxOR fluorescence; stronger effect = lower value; B-score at 10 µM; 340,000 compounds, 0.84% hits; AID 602410;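 active means B-score under library mean minus 4 SD, starting fluorescence ratio at most library mean plus 5 SD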;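 further: more negative B-score means stronger inhibition of thallium flux through KCNK3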
# KCNQ1 inh: inhibitors of human KCNQ1 potassium channel; CHO-K1 KCNQ1, FluxOR thallium flux fluorescence; stronger effect = higher value; B-score at 10 µM; 310,000 compounds, 1.3% hits; AID 2642;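 active means compounds whose thallium flux B-score, printed positive for inhibition, exceeds three library SD while starting fluorescence stays within three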;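 further: channel opened by potassium depolarization with thallium stimulus after 20 min compound exposure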
# * = called active by the depositor; i = inactive; . = no result given; ! = not active in a repeat. Rows were chosen to be rich in hits. Some 3.7% of all compounds tested hit in one or more screens of this group.
SMILES,KCNQ1 pot,Kir21 inh,hERG rescue,KCNK9 block,KCNK3 inh,KCNQ1 inh
O=C(CSCc1ccc([N+](=O)[O-])cc1)NC1CC1,i,-0.08,-5,i,i,i
Oc1ccc(N=Nc2ccc3c(c2)OCO3)c2ccccc12,9*,-0.01,-4,i,.,i
Cc1ccc(NC(=O)CCSc2nnc(Cc3ccccc3)o2)cc1,i,-0.04,3,i,i,i
Cc1cccc(OCC(=O)Oc2ccc(Cl)cc2)c1,i,0.2,-5,i,i,i
c1ccc2nc(N3CCCC3)c(N3CCCCC3)nc2c1,.,.,.,.,-10*,.
O=C(Cc1ccc(S(=O)(=O)N2CCOCC2)s1)N(Cc1ccccc1)c1ccccc1,i,-0.27,-17,i,i,i
O=C(CN1C(=O)/C(=C\c2cccc(Cl)c2)Sc2ccccc21)NCCCN1CCOCC1,i,-0.5,-13,i,i,i
CC(COc1ccccc1Cc1ccccc1)N1CCCCC1 (centres undefined),i,-5.8*,-11,i,.,i
O=C1/C(=C/c2ccc(N3CCOCC3)o2)SC(=Nc2ccccc2)N1CCc1c[nH]c2ccccc12,i,-0.02,-29,i,i,7*
CCc1ccc(NC(=O)[C@H](C)NC(=O)C2CCN(C(=O)[C@@H](N)C(C)C)CC2)cc1,i,0.6,-6,i,i,i
COC(=O)c1sccc1NC(=O)c1cc2c(s1)CCCC2,i,0.11,-9,-6.7*,i,i
O=c1[nH]cc(-c2ccccc2)c(=O)[nH]1,12*,0.03,-2,i,i,i
CC(C)N(Cc1ccccc1)C(=S)NCc1ccccc1,i,-4.2*,-9,i,i,i
CCN(CC)S(=O)(=O)c1cccc(C(=O)N[C@H](C(=O)NNC(=O)c2ccccc2)C(C)C)c1,33*,2.3,7.9*,i,i,i
O=C(COc1ccc(Cl)cc1Cl)OCC(=O)N1CCCc2ccccc21,i,0.97,-2,i,i,i
CCN1CCN(CCCOc2ccccc2-c2ccccc2)CC1,i,0.34,-12,i,i,i
O=C(OCC(=O)N1CCCC1=O)c1ncc(Cl)c(Cl)c1Cl,i,0.6,-14,i,i,i
COCCn1c(SCC(=O)Nc2nc(C)c(Cl)cc2Cl)nc2ccccc21,i,-6.3*,-3,i,i,i
O=C(COC(=O)COc1ccccc1)Nc1ncc(Cl)cc1Cl,.,.,.,.,i,.
CSc1c(CC(=O)Nc2ccccc2)n(C)c2ccccc12,i,0,-6,i,i,i
Cc1ccc([N+](=O)[O-])cc1NC(=O)CN(C1CCCCC1)S(=O)(=O)c1ccc(Cl)cc1,i,-0.78,-8,-7.7*,i,7*
CCN1CCN(c2ccc(S(=O)(=O)N3CCCCC3)cc2NC(=O)C(C)Oc2ccc(F)cc2)CC1 (centres undefined),i,-5.2*,-5,i,i,i
Cc1nc(/C=C/c2ccccc2)[nH]c(=O)c1-c1ccccc1,i,0.3,-7,i,i,i
COc1ccc(-c2oc3ccccc3c(=O)c2OC(C)=O)cc1,41*,-0.05,4,i,i,i
CCc1c(C)sc2nc(C(C)C)nc(SCC(=O)N3CCc4ccccc4C3)c12,i,0.01,-7,i,.,9*
SMILES,KCNQ1 pot,Kir21 inh,hERG rescue,KCNK9 block,KCNK3 inh,KCNQ1 inh
Fc1ccc(-c2nc3c(Cl)cc(C(F)(F)F)cn3c2Cl)cc1,i,1.6,-12,i,i,i
c1ccc(-n2cnnc2SCc2cn3ccsc3n2)cc1,i,-0.09,-8,i,i,i
Cc1ccc([N+](=O)[O-])cc1NC(=O)C1CCCC1,i,0.04,5.0*,i,i,i
CCN(CC)c1ccc(S(=O)(=O)N2CCOCC2)cc1NC(=O)CSc1nncs1,i,2,-13,i,i,i
CCCc1cc(=O)[nH]c(SCC(=O)N(Cc2ccccc2)C(C)C)n1,i,0.41,-5,-7*,i,i
C/C(=N\N)c1c(-c2ccccc2)c2cc(C)ccc2[nH]c1=O,i,0.14,-14,i,i,i
CCN1CCN(CCCNC(=O)CCC(=O)N2CCOc3ccccc32)CC1,i,-0.69,-5,i,i,i
CC(C)CC(=O)Nc1ccc(C(=O)NNC(=S)NC(=O)C2CCCCC2)cc1,i,-1.1,-4,i,i,7*
Cc1cccc(NC(=O)COc2cccc3c2CCN(Cc2ccccc2)C3=O)c1C,i,0.78,-5,i,i,i
O=C(Oc1ccc(Br)cc1C(=S)N1CCCC1)c1ccccc1Cl,i,-0.98,-5,-8*,i,i
CC(CC(=O)Nc1cccc(Cl)c1)c1ccccc1 (centres undefined),i,0.23,-15,i,i,i
CC(C)(C)n1nnnc1C(c1cccc(C#N)c1)N1CCCCCC1 (centres undefined),i,-2.1,-10,i,i,i
COC(=O)C1=C(C)N(CCc2cc(OC)c(OC)c(OC)c2)C(=O)N[C@H]1c1ccccc1,i,1,-2,i,i,i
CC(C)NC(=O)c1ccc(CSCc2ccccc2Cl)o1,i,-1.5,-4,i,i,i
CC(C)(C)NC(=O)C(=O)NNC(=O)c1ccc(C(C)(C)C)cc1,20*,-2.4,15*,i,i,i
COc1ccc(S(=O)(=O)N(Cc2ccccc2)c2ccccc2C(=O)Nc2ccccc2C(=O)NCc2ccco2)cc1,i,-0.47,-4,-6.9*,i,i
Cc1ncc(N=Nc2ccc(F)cc2)c(-c2ccc(Cl)cc2)n1,i,0.93,-11,i,i,i
Cn1nc(-c2ccccc2)c(CSc2ccccc2Cl)c1Cl,i,-0.04,-4,-7.6*,i,i
CC(C)N(Cc1ccccc1)C(=O)COc1ccccc1,i,0.24,-1,i,i,i
CC1(C2CC(C(F)(F)F)n3nc(C(=O)O)cc3N2)CC1 (centres undefined),i,-0.34,-2,i,i,i
C=CCN(CC=C)CC(=O)Nc1cccc(Oc2cnccn2)c1,i,-1.4,-4,i,i,i
